The source made the active and inactive calls. No cut-off for these calls is given here.
What was measured:
MCF7 = test: Growth inhibition of human MCF7 cells after 48 hrs by MTT assay; type: functional; conditions: MCF7, 48 h
Outline: (§1)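 Proliferation read-out; GI50 taken as the concentration giving 50% reduction of cancer cell proliferation.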

A549 = test: Growth inhibition of human A549 cells after 48 hrs by MTT assay; type: functional; conditions: A549, 48 h; outline: as §1
HepG2 = test: Growth inhibition of human HepG2 cells after 48 hrs by MTT assay; type: functional; conditions: HepG2, 48 h; outline: as §1
HeLa [1] = test: Growth inhibition of human HeLa cells after 48 hrs by MTT assay; type: functional; outline: as §1
[2] = Cytotoxicity against HEK293T cells assessed as reduction in cell viability after 48 hrs by MTT assay; type: cell-based, HEK-293T; conditions: human
[3] = Inhibition of porcine brain tubulin polymerization measured over 30 mins; set-up: species or system Sus scrofa
Tubulin (Homo sapiens) [4] = target: T1, Tubulin (Homo sapiens) (UniProt P68371+Q9H4B7+P0DPH7+P68366+Q13509+Q71U36+P04350+Q3ZCM7+P07437+P68363+Q9BQE3+Q6PEY2+Q13885+Q9BVA1+Q9BUF5); test: Inhibition of tubulin polymerization in human HepG2 cells assessed as abnormal microtubule network formation at 0.04 uM after 12 hrs by DAPI staining based immunofluorescence confocal laser scanning microscopic analysis; type: cell-based
Tubulin (Homo sapiens) [5] = target: T1, Tubulin (Homo sapiens); test: Inhibition of tubulin polymerization in human HeLa cells assessed as abnormal microtubule network formation at 0.04 uM after 12 hrs by DAPI staining based immunofluorescence confocal laser scanning microscopic analysis; type: cell-based
HeLa [6] = test: Antitumor activity against human HeLa cells xenografted in nude mouse assessed as tumor volume at 10 mg/kg, ip after 14 days (reference value: 2292.17 mm3); type: functional
HeLa [7] = test: Antitumor activity against human HeLa cells xenografted in nude mouse assessed as tumor weight at 10 mg/kg, ip after 14 days (reference value: 1.54 g); type: functional
Bos taurus = organism: Bos taurus; test: Inhibition of colchicine binding to calf brain tubulin preincubated for 1 hr followed by colchicine addition measured after 1 hr by UPLC-MS/MS analysis
HeLa [8] = test: Antitumor activity against human HeLa cells xenografted in nude mouse assessed as necrosis of tumor cells at 10 mg/kg, ip after 14 days by hematoxylin and eosin staining based microscopic analysis; type: functional, organism-based
Outline: (§2)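 Excised tumours and heart, liver, kidney and spleen were H&E-stained and examined microscopically. Tumour scoring covered cell arrangement and necrosis. Organ scoring covered inflammatory infiltration, edema, necrosis and cell morphology.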

HeLa [9] = test: Antitumor activity against human HeLa cells xenografted in nude mouse assessed as loose and irregular arrangement of tumor cells at 10 mg/kg, ip after 14 days by hematoxylin and eosin staining based microscopic analysis; type: functional, organism-based; outline: as §2

SMILES | GI50 (MCF7) [nM] | GI50 (A549) [nM] | GI50 (HepG2) [nM] | GI50 (HeLa [1]) [nM] | IC50 [3] [µM] | inhibition (Tubulin (Homo sapiens) [4]) | inhibition (Tubulin (Homo sapiens) [5]) | CC50 at 48 h [2] [µM] | Activity (HeLa [6]) [mm3] | Activity (HeLa [7]) [g] | inhibition (Bos taurus) | Activity (HeLa [8]) | Activity (HeLa [9])
Cn1cc(C2CC(c3ccccc3)=NN2C(=O)c2cccnc2Cl)c2ccccc21 (configuration not stated) | > 10000 | > 10000 | > 10000 | > 10000 | > 40 | – | – | > 300 | – | – | – | – | –
COc1ccc(C2=NN(C(=O)c3ccncc3)C(c3cn(C)c4ccc(Br)cc34)C2)cc1OC (configuration not stated) | > 10000 | 4250 | > 10000 | > 10000 | 17.8 | – | – | > 300 | – | – | – | – | –
Cn1cc(C2CC(c3ccc(Cl)cc3)=NN2C(=O)c2cccnc2)c2cc(Br)ccc21 (configuration not stated) | 8100 | 7650 | 5800 | 5200 | 19.4 | – | – | > 300 | – | – | – | – | –
COc1ccc(C2=NN(C(=O)c3cccnc3)C(c3cn(C)c4ccc(Br)cc34)C2)cc1 (configuration not stated) | 1560 | 1190 | 540 | 890 | 4.5 | – | – | > 300 | – | – | – | – | –
CC(=O)O[C@H]1C(=O)[C@@]2(C)[C@H]([C@H](OC(=O)c3ccccc3)[C@]3(O)C[C@H](OC(=O)[C@H](O)[C@@H](NC(=O)c4ccccc4)c4ccccc4)C(C)=C1C3(C)C)[C@]1(OC(C)=O)CO[C@@H]1C[C@@H]2O | – | – | – | – | – | inactive | inactive | – | – | – | – | – | –
COc1ccc2c(c1)c(C1CC(c3cc(OC)c(OC)c(OC)c3)=NN1C(=O)c1ccc(OC)nc1)cn2C (configuration not stated) | > 10000 | > 10000 | > 10000 | > 10000 | > 40 | – | – | > 300 | – | – | – | – | –
COc1ccc(C(=O)N2N=C(c3ccccc3)CC2c2cn(C)c3ccccc23)cn1 (configuration not stated) | 4310 | 3040 | 3130 | 3980 | 9.7 | – | – | > 300 | – | – | – | – | –
COc1ccc2c(c1)c(C1CC(c3ccc(Cl)cc3)=NN1C(=O)c1ccc(OC)nc1)cn2C (configuration not stated) | 3710 | 3390 | 2080 | 2260 | 15.6 | – | – | > 300 | – | – | – | – | –
Cc1ccc(C(=O)N2N=C(c3ccccc3)CC2c2cn(C)c3ccccc23)cn1 (configuration not stated) | 4010 | 1190 | 1220 | 2390 | 13.2 | – | – | 154 | – | – | – | – | –
COc1cc(C2=NN(C(=O)c3cccnc3)C(c3cn(C)c4ccc(Br)cc34)C2)cc(OC)c1OC (configuration not stated) | > 10000 | > 10000 | > 10000 | > 10000 | > 40 | – | – | 131 | – | – | – | – | –
COc1ccc(C2=NN(C(=O)c3cccnc3)C(c3cn(C)c4ccc(Br)cc34)C2)cc1OC (configuration not stated) | 1170 | 2380 | 2450 | 2090 | 5.6 | – | – | > 300 | – | – | – | – | –
Cn1cc(C2CC(c3ccccc3)=NN2C(=O)c2ccc(Cl)nc2)c2ccccc21 (configuration not stated) | 9250 | 8460 | 7910 | 8310 | 31.7 | – | – | > 300 | – | – | – | – | –
Cn1cc(C2CC(c3ccccc3)=NN2C(=O)c2cccnc2)c2ccccc21 (configuration not stated) | 7200 | > 10000 | 4630 | > 10000 | 26.7 | – | – | > 300 | – | – | – | – | –
COc1ccc2c(c1)c(C1CC(c3ccc(Br)cc3)=NN1C(=O)c1ccc(OC)nc1)cn2C (configuration not stated) | 6960 | > 10000 | > 10000 | > 10000 | 19.3 | – | – | > 300 | – | – | – | – | –
COc1ccc(/C=C\c2cc(OC)c(OC)c(OC)c2)cc1O [COMBRETASTATIN A4] | 140 | 310 | 170 | 92 | 2.1 | – | – | > 300 | 918.61 | 0.59 | Active | Active | Active
Cn1cc(C2CC(c3ccccc3)=NN2C(=O)c2cccnc2)c2cc(Br)ccc21 (configuration not stated) | 1520 | 1600 | 2520 | 1730 | 3.4 | – | – | > 300 | – | – | – | – | –
Cn1cc(C2CC(c3ccc(Br)cc3)=NN2C(=O)c2cccnc2)c2cc(Br)ccc21 (configuration not stated) | 11800 | > 10000 | 6910 | > 10000 | 18.4 | – | – | > 300 | – | – | – | – | –

Further molecules by falling GI50 (MCF7), results first:

GI50 (MCF7) [nM] | GI50 (A549) [nM] | GI50 (HepG2) [nM] | GI50 (HeLa [1]) [nM] | IC50 [3] [µM] | inhibition (Tubulin (Homo sapiens) [4]) | inhibition (Tubulin (Homo sapiens) [5]) | SMILES | CC50 at 48 h [2] [µM] | Activity (HeLa [6]) [mm3] | Activity (HeLa [7]) [g] | inhibition (Bos taurus) | Activity (HeLa [8]) | Activity (HeLa [9])
1160 | > 10000 | 5110 | 3590 | 4.3 | – | – | COc1ccc2c(c1)c(C1CC(c3ccccc3)=NN1C(=O)c1cccnc1)cn2C (configuration not stated) | > 300 | – | – | – | – | –
1110 | 990 | 630 | 590 | > 40 | – | – | Cn1cc(C2CC(c3ccccc3)=NN2C(=O)c2ccncc2)c2ccccc21 (configuration not stated) | 97.3 | – | – | – | – | –
990 | 1110 | 1330 | 1100 | 2.9 | – | – | COc1ccc2c(c1)c(C1CC(c3ccccc3)=NN1C(=O)c1ccc(OC)nc1)cn2C (configuration not stated) | > 300 | – | – | – | – | –
810 | 1020 | 910 | 1270 | 2.1 | – | – | COc1cccc(C2=NN(C(=O)c3cccnc3)C(c3cn(C)c4ccc(OC)cc34)C2)c1 (configuration not stated) | 125 | – | – | – | – | –
560 | 450 | 230 | 180 | 2.3 | – | – | COc1ccc(C2=NN(C(=O)c3ccc(OC)nc3)C(c3cn(C)c4ccc(OC)cc34)C2)cc1 (configuration not stated) | > 300 | – | – | – | – | –
480 | 1380 | 480 | 630 | 5.2 | – | – | Cn1cc(C2CC(c3ccc(F)cc3)=NN2C(=O)c2cccnc2)c2cc(Br)ccc21 (configuration not stated) | > 300 | – | – | – | – | –
480 | 710 | 220 | 410 | 2.6 | – | – | COc1ccc2c(c1)c(C1CC(c3ccc(F)cc3)=NN1C(=O)c1ccc(OC)nc1)cn2C (configuration not stated) | > 300 | – | – | – | – | –
180 | 230 | 310 | 210 | 2.3 | – | – | COc1cc(C2=NN(C(=O)c3ccc(C)nc3)C(c3cn(C)c4ccccc34)C2)cc(OC)c1OC (configuration not stated) | > 300 | – | – | – | – | –
130 | 470 | 190 | 340 | 1.9 | – | – | COc1cccc(C2=NN(C(=O)c3ccc(OC)nc3)C(c3cn(C)c4ccc(OC)cc34)C2)c1 (configuration not stated) | > 300 | – | – | – | – | –

— ChEMBL document CHEMBL4270573, “Novel nicotinoyl pyrazoline derivates bearing N-methyl indole moiety as antitumor agents: Design, synthesis and evaluation” (Eur J Med Chem, 2018)
